Source: PubChem BioAssay
In the library only some 2.4% were active in any assay of this set; here they are far more common.
Rtt109 HAT inh: blocks Candida albicans Rtt109/Vps75 acetyltransferase activity | purified Rtt109/Vps75, ThioGlo CoA-SH fluorescence, 4 h | inhibition, % at 34.9 µM | 330,000 compounds, 0.16% hits | AID 540336;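 active = inhibition of at least 50% in every replicate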
Target sequence (Q5AAJ8 whole entry, looked up): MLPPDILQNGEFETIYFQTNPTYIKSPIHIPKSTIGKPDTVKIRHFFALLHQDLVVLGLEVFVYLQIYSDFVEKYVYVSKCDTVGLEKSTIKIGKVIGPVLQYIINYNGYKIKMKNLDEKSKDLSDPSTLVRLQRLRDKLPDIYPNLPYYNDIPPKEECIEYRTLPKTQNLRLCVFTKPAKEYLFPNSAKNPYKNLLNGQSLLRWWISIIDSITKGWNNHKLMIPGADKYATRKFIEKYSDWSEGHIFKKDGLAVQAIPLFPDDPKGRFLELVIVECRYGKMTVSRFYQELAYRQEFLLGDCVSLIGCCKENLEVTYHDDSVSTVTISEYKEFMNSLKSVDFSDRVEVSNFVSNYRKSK
HIV Env fusion: inhibitors of HIV Env-mediated cell fusion; inhibition, % at 12.3 µM; HeLa-JRFL Env/CEM21 cell fusion, luciferase; 360,000 compounds, 1.1% hits;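 active = mean replicate inhibition score of at least 50 and every replicate individually at or above 50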
miR122 inh: blocks miR-122 activity in Huh7 sensor cells | activation (reporter increase), % at 12.5 µM | AID 602342 | 340,000 compounds, 0.3% hits | Huh7 miR-122 Renilla luciferase sensor, 48 h; neutral wells = 0, positive control = 100;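 active = mean replicate activation score at least 90 and every replicate individually at or above 90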;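 note: higher luciferase means less miR-122 activity so hits act as miR-122 inhibitors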
Cneo AK release: causes C. neoformans cell lysis; adenylate kinase release luminescence, 4 h; normalised: neutral wells 0, clomiphene wells 100; lysis activity, % at 15 µM; 360,000 compounds, 0.2% hits; AID 651654;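 active = mean lysis activity across replicates of at least 80%, whatever share of replicates individually reach that level; inactive = mean lysis activity below 80%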
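Material: C. neoformans cells; Schedule: 4 h static compound exposure, 37 °C, read 1 h post-reagent; Measured by: adenylate kinase release luminescence; Read-out: signal increase indicating cell lysis; Controls: Clomiphene as positive lysis control.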
GSIS activator: primary screen for activators of insulin secretion dependent on glucose, INS-1E cells, GLuc reporter luminescence | activation, % at 16.6 µM | INS-1E GLuc reporter insulin secretion, 2-3 h | 370,000 compounds, 0.61% hits;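 active = lowest replicate activation of at least 40%, so every replicate reaches that level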
dFosB activator: mouse delta FosB homodimer activation | purified delta FosB, TAMRA-CDK5 oligo fluorescence polarization; percent of positive-control signal above neutral wells | activation, % at 25 µM | 340,000 compounds, 0.99% hits;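 active = mean activation above about 17%, with every replicate also reaching it, limit read from the data, passing the limit was not always enough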
Target sequence (P13346 whole entry, looked up): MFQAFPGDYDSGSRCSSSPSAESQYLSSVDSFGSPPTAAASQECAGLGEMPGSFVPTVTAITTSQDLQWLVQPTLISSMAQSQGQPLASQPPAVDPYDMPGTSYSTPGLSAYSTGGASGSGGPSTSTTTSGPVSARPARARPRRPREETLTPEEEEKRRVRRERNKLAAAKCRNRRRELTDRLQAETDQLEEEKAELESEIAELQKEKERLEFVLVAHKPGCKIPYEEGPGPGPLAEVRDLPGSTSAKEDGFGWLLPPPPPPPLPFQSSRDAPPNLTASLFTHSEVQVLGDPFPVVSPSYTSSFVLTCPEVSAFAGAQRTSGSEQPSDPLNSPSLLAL
Large screens that a line does not name were inactive; [ ] = dose if it differs, or a comment.

COc1ccc(NC(=O)c2c(N)no[n+]2[O-])cc1	dFosB activator 20.5
CCCn1c(=N)n(CC(O)COc2ccc(C)cc2)c2ccccc21 (configuration not stated)	none (no result: miR122 inh, Cneo AK release)
O=C(COc1ccc(S(=O)(=O)NC2CCCCC2)cc1)NC1CCCC1	miR122 inh 245
CC(=O)NCC1CCCN(Cc2cn(-c3ccccc3)nc2-c2ccc3c(c2)OCO3)C1 (configuration not stated)	none (no result: miR122 inh, Cneo AK release)
CC(C)NC(=O)Nc1ccc2c(c1)CC(=O)N([C@@H](C)CO)C[C@@H](C)[C@H](CN(C)C(=O)NC1CCCCC1)O2	none (no result: Rtt109 HAT inh, dFosB activator)
CC12CC3CC(C)(C1)CC(C(=O)NC(=S)N1CCCCC1)(C3)C2	Cneo AK release 111 (no result: HIV Env fusion)
C[C@@H]1CN([C@H](C)CO)C(=O)c2cc(NS(=O)(=O)c3ccc(F)cc3)ccc2O[C@@H](C)CCCCO[C@@H]1CN(C)Cc1ccccc1	none (no result: Rtt109 HAT inh, dFosB activator)
Cn1cnc(S(=O)(=O)N2C[C@H](O)COC[C@H]3O[C@H](CC(=O)NC4Cc5ccccc5C4)CC[C@@H]32)c1	none (no result: Rtt109 HAT inh, dFosB activator)
CCOc1ncccc1C(=O)NCCc1ccc(S(N)(=O)=O)cc1	none
CC(=O)Nc1ccc(C(=O)N2CC(=O)NC(=O)C2)cc1	Rtt109 HAT inh 63
Cc1c(C(=O)Nc2ccc3c(c2)OCCO3)sc2nc(-c3ccccc3)cn12	HIV Env fusion 57 (no result: miR122 inh)
Cc1noc(C)c1NC(=O)Nc1ccc2c(c1)C(=O)N([C@@H](C)CO)C[C@@H](C)[C@H](CN(C)Cc1ccc(C(=O)O)cc1)OCCCC[C@@H](C)O2	none (no result: Rtt109 HAT inh, dFosB activator)
CCCCOCC1CN(CCCC)S(=O)(=O)c2c(Oc3ccc(C(C)C)cc3)cccc2O1 (configuration not stated)	none (no result: Rtt109 HAT inh, miR122 inh, Cneo AK release, dFosB activator)
CSc1cccc(NS(=O)(=O)c2cc(Br)cnc2N)c1	miR122 inh 106
COc1ccc(S(=O)(=O)N(C)C[C@@H]2Oc3ccc(NC(=O)C4CCCCC4)cc3CC(=O)N([C@@H](C)CO)C[C@@H]2C)cc1	HIV Env fusion 66[16.7 µM] (no result: Rtt109 HAT inh, dFosB activator)
O=C(NNC(=O)c1ccccc1-c1ccccc1C(=O)O)c1ccccc1	none (no result: Cneo AK release)
COc1ccc2c3c([nH]c2c1)[C@@H](CO)NCC31CN(S(=O)(=O)c2ccccc2)C1	none (no result: Rtt109 HAT inh, HIV Env fusion, miR122 inh, Cneo AK release, dFosB activator)
Cc1c(Cc2ccccc2)sc(NC(=O)Cc2ccccc2)c1C(N)=O	none (no result: HIV Env fusion)
CCNc1nc(NCC)nc(N(C)/N=C/c2ccco2)n1	GSIS activator 62
CCN(CC)S(=O)(=O)c1ccc(NC2c3ccccc3C(=O)N2Cc2ccc3c(c2)OCO3)cc1 (configuration not stated)	HIV Env fusion 67 (no result: miR122 inh)
O=C(CSCCO)Nc1cccc2ccccc12	none (no result: GSIS activator)
Cc1nn(Cc2ccc(Cl)cc2Cl)c(C)c1NC(=O)c1ccc(COc2cc(Cl)ccc2Cl)o1	none (no result: HIV Env fusion, GSIS activator)
Cc1ccc(-c2nnc(Nc3ccccc3)c3ccccc23)cc1S(=O)(=O)NCC1CCCO1 (configuration not stated)	miR122 inh 127 (no result: GSIS activator)
CN1C(=O)c2cc(NC(=O)c3cccs3)ccc2OC[C@H]2O[C@H](CC(=O)NCC(F)(F)F)CC[C@@H]21	none (no result: Rtt109 HAT inh, dFosB activator)
COc1ccc(S(=O)(=O)Nc2ccc3c(c2)CC(=O)N([C@H](C)CO)C[C@@H](C)[C@H](CN(C)C(=O)Nc2cccc4ccccc24)O3)cc1	none (no result: Rtt109 HAT inh, dFosB activator)
Cc1ccccc1-c1ccc([C@H]2[C@@H](CO)N3C(=O)CN(C(=O)Nc4ccc(F)cc4)C[C@@H]23)cc1	none (no result: Rtt109 HAT inh, HIV Env fusion, miR122 inh, Cneo AK release, dFosB activator)
C[C@H]1CCCCO[C@H](CN(C)C(=O)Nc2ccc(C(F)(F)F)cc2)[C@@H](C)CN([C@@H](C)CO)C(=O)c2cc(NC(=O)c3ccncc3)ccc2O1	HIV Env fusion 56[16.7 µM] (no result: Rtt109 HAT inh, dFosB activator)
CC(=O)N1CC2(C1)[C@H](c1ccc(-c3ccccc3C)cc1)[C@@H](CO)N2C(C)=O	none (no result: Rtt109 HAT inh, HIV Env fusion, miR122 inh, Cneo AK release, dFosB activator)
C[C@@H]1CN([C@@H](C)CO)C(=O)c2cccc(NC(=O)c3cnccn3)c2O[C@H]1CN(C)C(=O)Nc1ccc(F)cc1	none (no result: Rtt109 HAT inh, dFosB activator)
Cc1cc(NC(=S)N(CCN2CCCCC2)Cc2ccco2)ccc1Cl	none
COc1cccc(NC(=O)N[C@@H]2C=C[C@@H](CC(=O)N3CCN(C)CC3)O[C@@H]2CO)c1	none (no result: Rtt109 HAT inh, HIV Env fusion, miR122 inh, Cneo AK release, dFosB activator)
COC(=O)CN(c1cccc(C)c1)S(=O)(=O)c1ccccc1	GSIS activator 46
NCC[C@H]1CC[C@@H](NC(=O)C2CC2)[C@@H](CO)O1	none (no result: Rtt109 HAT inh, HIV Env fusion, miR122 inh, Cneo AK release, dFosB activator)
CN(C)C(=O)C[C@H]1CC[C@@H](NC(=O)NC2CCCC2)[C@@H](CO)O1	none (no result: Rtt109 HAT inh, miR122 inh, dFosB activator)
CCN(CC)C(=O)Cn1c(=O)n(-c2ccc(CC(=O)NCc3ccccc3)cc2)c(=O)c2sccc21	none
O=C(NC[C@H]1N[C@H](CO)[C@@H]1c1ccc(-c2cncnc2)cc1)C1CCC1	none (no result: Rtt109 HAT inh, HIV Env fusion, miR122 inh, Cneo AK release, dFosB activator)
COc1ccc(-c2cn(CC[C@H]3CC[C@@H](NS(=O)(=O)c4ccccc4C)[C@H](CO)O3)nn2)cc1	none (no result: Rtt109 HAT inh, miR122 inh, dFosB activator)
O=C(Cc1ccccc1)N[C@@H]1CC[C@@H](CC(=O)N2CCOCC2)O[C@@H]1CO	none (no result: Rtt109 HAT inh, miR122 inh, dFosB activator)
C/C(=N/NC(=O)C1CC1(c1ccccc1)c1ccccc1)c1cccs1 (configuration not stated)	HIV Env fusion 57 (no result: miR122 inh, Cneo AK release)
CN1CCN(CC(O)COC(c2ccc(Cl)cc2)c2ccc(Cl)cc2)CC1 (configuration not stated)	dFosB activator 22
CC1(C(=O)Nc2ccc3c(c2)OCCO3)CCN1Cc1csc2ccccc12 (configuration not stated)	none (no result: Rtt109 HAT inh, dFosB activator)
O=C(COC(=O)c1cc(=O)[nH]c2ccccc12)NCc1ccc(F)cc1	none (no result: HIV Env fusion, miR122 inh)
O=C(NNc1nc2c(F)cccc2s1)C1=COCCO1	none
COc1ccc(N2CCN(C(=O)C3CCC(Cn4c(=S)[nH]c5ccccc5c4=O)CC3)CC2)cc1 (configuration not stated)	HIV Env fusion 74
CO[C@H](CN(C)Cc1cc(F)ccc1F)[C@@H](C)CN([C@@H](C)CO)S(=O)(=O)c1ccc(F)cc1	Cneo AK release 91 (no result: Rtt109 HAT inh, miR122 inh, dFosB activator)
CCN(CC)C(=O)[C@H]1C[C@H](CC(=O)NCC23CC4CC(CC(C4)C2)C3)C(=O)N2CCc3c([nH]c4ccc(Cl)cc34)[C@]12C	HIV Env fusion 65
O=C(CSc1n[nH]c(=O)n1C1CC1)Nc1cc(Cl)ccc1Oc1ccccc1	HIV Env fusion 128
C[C@H](CO)N1C[C@H](C)[C@H](CN(C)C(=O)Nc2ccc3c(c2)OCO3)Oc2ncc(-c3ccc(F)cc3)cc2C1=O	Cneo AK release 91 (no result: Rtt109 HAT inh, dFosB activator)
Cc1cc(N=Nc2ccccc2C(=O)O)c(C)c(C)c1O	none (no result: miR122 inh, Cneo AK release)
CSc1nc(-c2ccc(Cl)cc2)c(C#N)c(=O)[nH]1	HIV Env fusion 59 (no result: miR122 inh, Cneo AK release)
